From ChEMBL document CHEMBL1142330, “Omega-(2-Naphthyloxy) amino alkanes as a novel class of anti-hyperglycemic and lipid lowering agents” (Bioorg Med Chem, 2008)

How the values were obtained:
[1] = test system: Rattus norvegicus; test: Antidiabetic activity in streptozotocin-induced diabetic albino Sprague-Dawley rat model assessed as decrease in blood glucose level at 100 mg/kg, po; assay type: functional
In short: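 Overnight-fasted rats received streptozotocin 60 mg/kg i.p. in 100 mM citrate buffer, pH 4.5. After 48 h, animals with glucometer glucose of 200–400 mg/dl were grouped (n=6). Sample in 1% gum acacia was given orally at 100 mg/kg; controls received vehicle.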

[2] = test system: Rattus norvegicus; test: Antidiabetic activity in sucrose loaded albino Sprague-Dawley rat model assessed as decrease in blood glucose level at 100 mg/kg, po; assay type: functional
In short: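 Male Sprague–Dawley rats were fasted overnight and used in groups of five. Baseline blood was taken, then test sample was gavaged at 100 mg/kg. A sucrose load of […] followed 30 min later.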

[3] = test system: Rattus norvegicus; test: Inhibition of phospholipids level in triton treated Charles Foster rat at 100 mg/kg, po; assay type: functional
In short: (§1)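 Male Charles Foster rats (200–225 g) were used, six per group. They received Triton WR-1339 200 mg/kg i.p. together with oral compound at 100 mg/kg in 2% aqueous gum acacia, over 18 h; vehicle controls were included. Rats were then fasted overnight and bled retro-orbitally. Serum total cholesterol, phospholipids and triglyceride were assayed.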

[4] = test system: Rattus norvegicus; test: Inhibition of cholesterol level in triton treated Charles Foster rat at 100 mg/kg, po; assay type: functional; in short: as §1
[5] = target: T1, Peroxisome proliferator-activated receptor delta (Homo sapiens) (UniProt Q03181); test: Inhibition of PPARdelta at 3 uM
T1 sequence (whole entry): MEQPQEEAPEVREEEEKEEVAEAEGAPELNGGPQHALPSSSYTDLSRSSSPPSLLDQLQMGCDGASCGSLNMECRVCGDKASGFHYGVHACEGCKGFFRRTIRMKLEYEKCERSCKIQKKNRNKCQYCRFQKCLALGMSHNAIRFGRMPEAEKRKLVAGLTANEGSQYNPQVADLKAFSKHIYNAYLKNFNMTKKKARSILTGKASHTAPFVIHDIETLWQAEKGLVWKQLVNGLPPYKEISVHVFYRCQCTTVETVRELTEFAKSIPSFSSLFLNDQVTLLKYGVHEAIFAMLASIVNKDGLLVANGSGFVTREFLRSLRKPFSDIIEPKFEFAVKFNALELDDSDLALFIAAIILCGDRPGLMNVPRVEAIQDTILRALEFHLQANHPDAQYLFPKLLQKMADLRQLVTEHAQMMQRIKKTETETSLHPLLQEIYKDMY

[6] = target: T2, Peroxisome proliferator-activated receptor alpha (Homo sapiens) (UniProt Q07869); test: Inhibition of PPARalpha at 50 uM
T2 sequence (whole entry): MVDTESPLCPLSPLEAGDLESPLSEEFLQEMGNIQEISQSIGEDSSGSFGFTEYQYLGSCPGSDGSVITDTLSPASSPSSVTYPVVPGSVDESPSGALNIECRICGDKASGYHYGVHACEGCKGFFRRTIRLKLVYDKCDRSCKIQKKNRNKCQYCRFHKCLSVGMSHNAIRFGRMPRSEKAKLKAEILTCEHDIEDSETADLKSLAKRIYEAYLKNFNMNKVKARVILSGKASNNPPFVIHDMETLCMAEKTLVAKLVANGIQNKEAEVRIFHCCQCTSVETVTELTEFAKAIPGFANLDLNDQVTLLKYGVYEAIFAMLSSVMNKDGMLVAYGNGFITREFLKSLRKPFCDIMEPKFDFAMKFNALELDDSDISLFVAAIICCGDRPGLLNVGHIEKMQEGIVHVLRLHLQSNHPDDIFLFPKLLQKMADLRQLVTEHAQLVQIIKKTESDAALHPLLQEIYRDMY

[7] = test system: Rattus norvegicus; test: Inhibition of triglyceride level in triton treated Charles Foster rat at 100 mg/kg, po; assay type: functional; in short: as §1
[8] = test system: Rattus norvegicus; test: Antidiabetic activity in glucose loaded albino Sprague-Dawley rat model assessed as decrease in blood glucose level at 100 mg/kg, po; assay type: functional
In short: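 Rats in groups of five were bled at baseline, then gavaged with test sample at 100 mg/kg. A glucose load of 2 g/kg was given 30 min later. Blood was collected at 30, 60, 90 and 120 min.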

[9] = test system: Rattus norvegicus; test: Antidiabetic activity in sucrose challenged streptozotocin-induced diabetic albino Sprague-Dawley rat model assessed as decrease in blood glucose level at 100 mg/kg, po; assay type: functional
In short: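 Diabetes was induced in overnight-fasted rats with streptozotocin 60 mg/kg i.p. in 100 mM citrate buffer, pH 4.5. Rats with glucose of 150–250 mg/dl at 48 h were selected. A sucrose load of 2.5 g/kg was given 30 min after oral dosing. Glucose was measured at 30–300 min and 24 h. Food was withheld, water allowed.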

[10] = test system: Syrian golden hamster; test: Inhibition of glucose level in Syrian golden hamster at 300 umol/kg after 10 days; assay type: functional; conditions: Mesocricetus auratus, 240 h
[11] = test system: Syrian golden hamster; test: Inhibition of free fatty acids level in Syrian golden hamster at 300 umol/kg after 10 days; assay type: functional; conditions: Mesocricetus auratus, 240 h
[12] = test system: Syrian golden hamster; test: Inhibition of glycerol level in Syrian golden hamster at 300 umol/kg after 10 days; assay type: functional; conditions: Mesocricetus auratus, 240 h
[13] = test system: Syrian golden hamster; test: Inhibition of HDL level in Syrian golden hamster at 300 umol/kg after 10 days; assay type: functional; conditions: Mesocricetus auratus, 240 h
[14] = target: T3, Peroxisome proliferator-activated receptor gamma (Homo sapiens, UniProt P37231); test: Binding affinity at PPARgamma
T3 sequence (P37231 whole entry): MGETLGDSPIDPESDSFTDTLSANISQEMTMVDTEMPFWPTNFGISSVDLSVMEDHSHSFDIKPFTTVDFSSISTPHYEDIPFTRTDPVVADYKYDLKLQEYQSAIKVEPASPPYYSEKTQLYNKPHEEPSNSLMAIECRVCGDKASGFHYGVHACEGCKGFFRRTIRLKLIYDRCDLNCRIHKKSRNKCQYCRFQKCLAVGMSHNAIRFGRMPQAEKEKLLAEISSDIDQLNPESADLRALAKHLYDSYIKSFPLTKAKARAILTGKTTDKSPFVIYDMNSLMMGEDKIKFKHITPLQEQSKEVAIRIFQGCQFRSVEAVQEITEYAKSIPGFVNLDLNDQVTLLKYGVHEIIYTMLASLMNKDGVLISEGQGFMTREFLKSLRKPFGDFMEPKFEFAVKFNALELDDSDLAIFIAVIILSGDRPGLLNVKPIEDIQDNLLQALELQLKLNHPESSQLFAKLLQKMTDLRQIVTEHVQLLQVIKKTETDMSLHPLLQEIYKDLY

[15] = test system: Syrian golden hamster; test: Inhibition of triglyceride level in Syrian golden hamster at 300 umol/kg after 10 days; assay type: functional; conditions: Mesocricetus auratus, 240 h
[16] = test system: Mus musculus; test: Antidiabetic activity in db/db mouse at 100 mg/kg after 24 hrs on day 3; assay type: functional
[17] = test system: Syrian golden hamster; test: Inhibition of cholesterol level in Syrian golden hamster at 300 umol/kg after 10 days; assay type: functional; conditions: Mesocricetus auratus, 240 h
[18] = test system: Mus musculus; test: Antidiabetic activity in db/db mouse at 100 mg/kg after 5 hrs on day 3; assay type: functional

Compound | inhibition in vivo at 100 mg/kg [1] [%] | inhibition in vivo at 100 mg/kg [2] [%] | inhibition in vivo at 100 mg/kg [3] [%] | inhibition in vivo at 100 mg/kg [4] [%] | inhibition [5] [%] | inhibition [6] [%] | inhibition in vivo at 100 mg/kg [7] [%] | inhibition in vivo at 100 mg/kg [8] [%] | inhibition in vivo at 100 mg/kg [9] [%] | inhibition in vivo at 300 µmol/kg [10] [%] | inhibition in vivo at 300 µmol/kg [11] [%] | inhibition in vivo at 300 µmol/kg [12] [%] | inhibition in vivo at 300 µmol/kg [13] [%] | EC50 [14] [µM] | inhibition in vivo at 300 µmol/kg [15] [%] | inhibition in vivo at 100 mg/kg [16] [%] | inhibition in vivo at 300 µmol/kg [17] [%] | inhibition in vivo at 100 mg/kg [18] [%]
Cc1ccc(S(=O)(=O)NC(=O)NN2CC3CCCC3C2)cc1 (stereo not given) [GLICLAZIDE] | 27.7 | 44.8 |  |  |  |  |  |  |  |  |  |  |  |  |  |  |  | 
COc1ccc(Cl)cc1C(=O)NCCc1ccc(S(=O)(=O)NC(=O)NC2CCCCC2)cc1 [GLYBURIDE] | 32.8 | 33.9 |  |  |  |  |  |  |  |  |  |  |  |  |  |  |  | 
COc1ccc(N(C)CCCOc2ccc3ccccc3c2)cc1 |  | 14.5 | 19 | 11 | 19.3 | 22.5 | 15 | 8.2 |  |  |  |  |  |  |  |  |  | 
Cc1ccc(NCCCCOc2ccc3ccccc3c2)cc1 |  | 6.9 |  |  |  |  |  | 3.21 |  |  |  |  |  |  |  |  |  | 
CCOC(=O)CN(CCCOc1ccc2ccccc2c1)c1ccc(OC)cc1 | 6.9 | 45.4 | 26 | 21.2 | 29.6 | 33.5 | 15 | 25.9 | 5.6 | 34 | 48 | 7.3 | 16 | 4.8 | 68 | 15.4 | 22 | 12
CCCCN(CCCOc1ccc2ccccc2c1)c1ccc(OC)cc1 |  | 4.4 | 25 | 15 | 8.4 | 8.5 | 17 | 13.5 |  |  |  |  |  |  |  |  |  | 
c1ccc(CNCCCCOc2ccc3ccccc3c2)cc1 |  | 16 | 18 | 10.1 | 22.4 | 21.3 | 5 | 8.89 |  |  |  |  |  |  |  |  |  | 
CCCCCCCCNCCCOc1ccc2ccccc2c1 |  | 32 |  |  | 7.9 | 11.4 |  | 17 |  |  |  |  |  |  |  |  |  | 
COc1ccc(NCCCOc2ccc3ccccc3c2)cc1 | 28.5 | 31 | 38 | 32.4 | 42.6 | 44.5 | 28 | 33.6 | 73.8 | 31 |  | 14 | 15 | 33.8 | 48 | 28.9 | 14 | 22.4
C/C=C1\C(=O)C[C@H]2[C@@H]3CCC4=CC(=O)CC[C@]4(C)[C@H]3CC[C@]12C [GUGGULSTERONE] |  |  | 33 | 34 |  |  | 30 |  |  |  |  |  |  |  |  |  |  | 
COc1cccc(CNCCCOc2ccc3ccccc3c2)c1 |  | 8.3 | 22 | 14 |  |  | 22 | 1.23 |  |  |  |  |  |  |  |  |  | 
CCO[C@@H](Cc1ccc(OCCc2ccc(OS(C)(=O)=O)cc2)cc1)C(=O)O |  |  |  |  |  | 55.5 |  |  |  |  |  |  |  |  |  |  |  | 
CCCN(CCCOc1ccc2ccccc2c1)c1ccc(OC)cc1 |  | 37.2 | 27 | 14 | 9.6 | 10.9 | 12 | 11.6 |  |  |  |  |  |  |  |  |  | 
CCN(CCCOc1ccc2ccccc2c1)c1ccc(OC)cc1 |  | 13.5 |  |  | 17.3 | 20.3 |  | 6.88 |  |  |  |  |  |  |  |  |  | 
Cc1ccc(NCCOc2ccc3ccccc3c2)cc1 |  | 6.99 | 30 | 27 |  |  | 18 | 2.45 |  |  |  |  |  |  |  |  |  | 
COc1ccc(N(CCCOc2ccc3ccccc3c2)CC(=O)O)cc1 |  | 21.5 | 16.9 | 23.8 | 20.2 | 25.4 | 13 | 15.5 |  | 22 |  | 23 | 11 |  | 44 |  | 21 | 
COc1ccc(NCCOc2ccc3ccccc3c2)cc1 |  | 19.4 |  |  | 24.6 | 22.2 |  | 10.6 |  |  |  |  |  |  |  |  |  | 
c1ccc(CNCCOc2ccc3ccccc3c2)cc1 | 13 | 64 | 34 | 31 | 31.3 | 36.2 | 37 | 37.6 | 69.5 | 9.5 |  | 10 | 13 | 0.4 | 37 | 11.6 | 14 | 7
COc1ccc(NCCCCOc2ccc3ccccc3c2)cc1 |  | 5.09 | 36 | 24 | 16.3 | 18.3 | 22 | 3.89 |  |  |  |  |  |  |  |  |  | 
c1ccc(CNCCCOc2ccc3ccccc3c2)cc1 |  | 40.5 |  |  | 29.1 | 28.4 |  | 13.8 |  |  |  |  |  |  |  |  |  | 
